According to ChEMBL document CHEMBL4842366, “Design, synthesis and structure-activity relationship studies of 4-indole-2-arylaminopyrimidine derivatives as anti-inflammatory agents for acute lung injury” (Eur J Med Chem, 2021):
The source made the active and inactive calls. The calls are words filed in the database; no cut-off is given here.

Columns and labels:
[1] = Antiinflammatory activity in human HBE cells assessed as inhibition of LPS-induced IL-6 production at 5 uM pretreated with compound for 30 mins followed by LPS stimulation and measured after 24 hrs by ELISA relative to control; format: functional; conditions: 24.5 h, time 1470 min
Summary of the method: (§1)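 HBE cells were grown in RPMI-1640 with 10% FBS at 37 °C and 5% CO2. Cells were pretreated for 30 min with compound or indomethacin at 5 μM, then stimulated with LPS (100 μg/mL) for 24 h. IL-6 or IL-8 in the medium was measured by ELISA and normalized to total cell protein determined by BCA assay.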

[2] = Cytotoxicity against human HBE cells assessed as cell survival rate at 10 uM by MTT assay relative to control; format: cell-based; conditions: read-out: Survival
Summary of the method: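 HBE cells in RPMI-1640 with 10% FBS at 37 °C, 5% CO2, seeded at 1 × 10^4 cells per well. Compounds tested at 10 μM. After treatment, MTT (5 mg/mL) for 4 h at 37 °C in the dark, formazan dissolved in DMSO, absorbance read at 490 nm. Data as mean ± SEM.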

[3] = Antiinflammatory activity in human HBE cells assessed as inhibition of LPS-induced IL-8 production at 5 uM pretreated with compound for 30 mins followed by LPS stimulation and measured after 24 hrs by ELISA relative to control; format: functional; conditions: 24.5 h, time 1470 min; summary of the method: as §1
HBE [4] = experiment: Antiinflammatory activity in human HBE cells assessed as inhibition of LPS-induced IL-8 production at 5 uM pretreated with compound for 30 mins followed by LPS stimulation and measured after 24 hrs by ELISA; format: functional, cell-based; conditions: time 1470.0 min; summary of the method: as §1
HBE [5] = experiment: Antiinflammatory activity in human HBE cells assessed as inhibition of LPS-induced IL-6 production at 5 uM pretreated with compound for 30 mins followed by LPS stimulation and measured after 24 hrs by ELISA; format: functional, cell-based; conditions: time 1470.0 min; summary of the method: as §1
[6] = Cytotoxicity against human HBE cells assessed as reduction in cell survival at 10 uM by MTT assay; format: cell-based
Summary of the method: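 HBE cells were seeded at 1 × 10^4 per well in RPMI-1640 with 10% FBS and exposed to compound at 10 μM. Viability was then read by MTT: MTT solution (5 mg/mL) for 4 h at 37 °C in the dark, formazan dissolved in DMSO, and absorbance read at 490 nm.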

[7] = biological target: T1, Epidermal growth factor receptor (Homo sapiens, UniProt P00533); experiment: Inhibition of EGFR phosphorylation in human HBE cells incubated for 24 hrs by western blot analysis; format: cell-based
Summary of the method: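 HBE cells were treated with drug for 24 h, washed with cold PBS and lysed on ice for 30 min in buffer with protease and phosphatase inhibitors, then centrifuged at 12000 r/min, 4 °C, for 30 min. Protein was quantified by BCA and separated by SDS-PAGE. Blots were probed overnight at 4 °C with p-EGFR/EGFR antibodies, then secondary antibody (1:2000, 2 h), and detected by chemiluminescence.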

[8] = biological target: T1, Epidermal growth factor receptor; experiment: Inhibition of human EGFR using poly(Glu:Tyr)(4:1) as substrate in presence of [gamma33P]ATP by radiometric HotSpot assay
Peritoneal macrophage = experiment: Inhibition of LPS-induced NO production in mouse peritoneal macrophages measured after 24 hrs by Griess assay; format: functional, cell-based
Mus musculus [9] = experiment: In vivo inhibition of MAPK phosphorylation in LPS-induced acute lung injury C57BL/6 mouse model assessed as inhibition of ERK phosphorylation in lungs at 20 mg/kg, ip administered for 3 days and on day 4 treated 1 hr before LPS stimulation and measured after 18 hrs by western blot analysis; format: functional, organism-based; conditions: time 4.0 day
Mus musculus [10] = experiment: Antiinflammatory activity against LPS-induced acute lung injury C57BL/6 mouse model assessed as reduction in protein content in BALF at 10 to 20 mg/kg, ip administered for 3 days and on day 4 treated 1 hr before LPS stimulation and measured after 18 hrs by BCA assay; format: functional, organism-based; conditions: dose 10-20 mg/kg, time 4.0 day
Summary of the method: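 In male C57BL/6 mice (n = 6/group; i.p. dosing for 3 days; intratracheal LPS 5 mg/kg 1 h after the day-4 dose; killed at 18 h), lungs were lavaged three times with 1 mL cold PBS. BALF was spun at 800 g, 4 °C, for 10 min, and supernatant protein was measured by BCA assay.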

Mus musculus [11] = experiment: Antiinflammatory activity against LPS-induced acute lung injury C57BL/6 mouse model assessed as reduction in TNF-alpha mRNA expression in lungs at 20 mg/kg, ip administered for 3 days and on day 4 treated 1 hr before LPS stimulation and measured after 18 hrs by SYBR green dye based RT-qPCR analysis; format: functional, organism-based; conditions: time 4.0 day
Summary of the method: (§2)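 Same LPS lung-injury protocol: n = 6 male C57BL/6 mice per group, 3 days of i.p. saline or compound, then intratracheal LPS (5 mg/kg) 1 h after the day-4 dose, and sacrifice at 18 h. Lung RNA was extracted with TRIZOL for real-time quantitative PCR, with mouse GAPDH primers alongside the target primers. Data are mean ± SEM; Student's t-test.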

Mus musculus [12] = experiment: Antiinflammatory activity against LPS-induced acute lung injury C57BL/6 mouse model assessed as reduction in iNOS mRNA expression in lungs at 10 to 20 mg/kg, ip administered for 3 days and on day 4 treated 1 hr before LPS stimulation and measured after 18 hrs by SYBR green dye based RT-qPCR analysis; format: functional, organism-based; conditions: dose 10-20 mg/kg, time 4.0 day; summary of the method: as §2
Mus musculus [13] = experiment: (§3) Antiinflammatory activity against LPS-induced acute lung injury C57BL/6 mouse model assessed as improved alveolar structure in lungs at 20 mg/kg, ip administered for 3 days and on day 4 treated 1 hr before LPS stimulation and measured after 18 hrs by H and E staining based microscopic analysis; format: functional, organism-based; conditions: time 4.0 day
Summary of the method: (§4)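 Male C57BL/6 mice (20–25 g, SPF) in groups of n = 6 were given 0.9% saline or compound i.p. for 3 days. On day 4, LPS (5 mg/kg) was instilled intratracheally 1 h after dosing, and mice were killed 18 h later. Lungs were fixed in 4% paraformaldehyde, paraffin-embedded, cut at 5 μm, H&E-stained and photographed for pathology.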

Mus musculus [14] = experiment: as §3, with “reduction in inflammatory cell infiltration” for “improved alveolar structure”; format: functional, organism-based; conditions: time 4.0 day; summary of the method: as §4
Mus musculus [15] = experiment: Antiinflammatory activity against LPS-induced acute lung injury C57BL/6 mouse model assessed as reduction in IL-6 mRNA expression in lungs at 20 mg/kg, ip administered for 3 days and on day 4 treated 1 hr before LPS stimulation and measured after 18 hrs by SYBR green dye based RT-qPCR analysis; format: functional, organism-based; conditions: time 4.0 day; summary of the method: as §2
Mus musculus [16] = experiment: Antiinflammatory activity against LPS-induced acute lung injury C57BL/6 mouse model assessed as reduction in lung edema by measuring reduction in lung wet/dry ratio at 10 to 20 mg/kg, ip administered for 3 days and on day 4 treated 1 hr before LPS stimulation and measured after 18 hrs; format: functional, organism-based; conditions: dose 10-20 mg/kg, time 4.0 day
Summary of the method: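 Mice (male C57BL/6, n = 6/group) received i.p. saline or compound for 3 days, then intratracheal LPS 5 mg/kg 1 h after the day-4 dose, and were killed 18 h later. Lungs were weighed wet, dried at 60 °C for 48 h to constant weight, and the wet/dry ratio was calculated. Data are mean ± SEM; t-test.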

Mus musculus [17] = experiment: Antiinflammatory activity against LPS-induced acute lung injury C57BL/6 mouse model assessed as reduction in edema of lung tissue at 20 mg/kg, ip administered for 3 days and on day 4 treated 1 hr before LPS stimulation and measured after 18 hrs by H and E staining based microscopic analysis; format: functional, organism-based; conditions: time 4.0 day; summary of the method: as §4
Mus musculus [18] = experiment: Antiinflammatory activity against LPS-induced acute lung injury C57BL/6 mouse model assessed as reduction in IL-1beta mRNA expression in lungs at 20 mg/kg, ip administered for 3 days and on day 4 treated 1 hr before LPS stimulation and measured after 18 hrs by SYBR green dye based RT-qPCR analysis; format: functional, organism-based; conditions: time 4.0 day; summary of the method: as §2
Mus musculus [19] = experiment: In vivo inhibition of MAPK phosphorylation in LPS-induced acute lung injury C57BL/6 mouse model assessed as inhibition of p38 phosphorylation in lungs at 20 mg/kg, ip administered for 3 days and on day 4 treated 1 hr before LPS stimulation and measured after 18 hrs by western blot analysis; format: functional, organism-based; conditions: time 4.0 day
Mus musculus [20] = experiment: Antiinflammatory activity against LPS-induced acute lung injury C57BL/6 mouse model assessed as reduction in total cell count in BALF at 10 to 20 mg/kg, ip administered for 3 days and on day 4 treated 1 hr before LPS stimulation and measured after 18 hrs; format: functional, organism-based; conditions: dose 10-20 mg/kg, time 4.0 day
Summary of the method: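 BALF was collected 18 h after intratracheal LPS (5 mg/kg) in male C57BL/6 mice (n = 6/group) given i.p. saline or compound for 3 days, with LPS 1 h after the day-4 dose. Lavage was done with 3 × 1 mL cold PBS and centrifuged at 800 g, 4 °C, for 10 min. The pellet was washed and resuspended in 10 mL PBS, and total cells were counted.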

T1 sequence (P00533 whole entry): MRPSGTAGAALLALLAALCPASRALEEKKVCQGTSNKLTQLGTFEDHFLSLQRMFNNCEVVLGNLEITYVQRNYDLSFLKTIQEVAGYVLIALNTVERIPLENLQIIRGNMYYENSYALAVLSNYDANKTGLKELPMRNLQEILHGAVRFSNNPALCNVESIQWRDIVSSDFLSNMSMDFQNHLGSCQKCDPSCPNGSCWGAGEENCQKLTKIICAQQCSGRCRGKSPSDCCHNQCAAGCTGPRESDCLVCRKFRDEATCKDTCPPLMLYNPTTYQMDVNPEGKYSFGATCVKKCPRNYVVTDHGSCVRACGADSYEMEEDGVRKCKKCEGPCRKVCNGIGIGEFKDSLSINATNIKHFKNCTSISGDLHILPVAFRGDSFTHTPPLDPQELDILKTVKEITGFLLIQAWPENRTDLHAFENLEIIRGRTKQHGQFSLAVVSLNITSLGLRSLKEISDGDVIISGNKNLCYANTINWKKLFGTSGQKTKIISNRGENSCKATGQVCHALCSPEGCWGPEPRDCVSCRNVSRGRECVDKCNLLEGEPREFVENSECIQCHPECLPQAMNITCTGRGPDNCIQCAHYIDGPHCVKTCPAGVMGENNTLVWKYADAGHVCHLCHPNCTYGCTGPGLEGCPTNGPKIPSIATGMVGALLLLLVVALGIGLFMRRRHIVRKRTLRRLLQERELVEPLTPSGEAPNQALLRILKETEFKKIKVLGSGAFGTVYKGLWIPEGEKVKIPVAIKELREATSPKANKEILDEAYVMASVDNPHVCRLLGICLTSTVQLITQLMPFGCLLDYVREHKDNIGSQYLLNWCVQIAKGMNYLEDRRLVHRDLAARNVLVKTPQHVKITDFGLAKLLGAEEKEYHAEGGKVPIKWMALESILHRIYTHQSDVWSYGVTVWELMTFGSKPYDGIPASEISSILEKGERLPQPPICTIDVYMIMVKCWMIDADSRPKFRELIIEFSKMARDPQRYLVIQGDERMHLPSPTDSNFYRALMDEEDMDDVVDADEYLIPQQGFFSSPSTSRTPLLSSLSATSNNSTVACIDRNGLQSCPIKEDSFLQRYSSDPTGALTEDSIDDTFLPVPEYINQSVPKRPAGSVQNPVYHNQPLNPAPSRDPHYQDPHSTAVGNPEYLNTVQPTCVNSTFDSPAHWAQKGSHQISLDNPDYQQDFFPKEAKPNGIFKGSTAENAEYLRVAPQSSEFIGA

| Compound | inhibition at 5 µM [3] [%] | Activity (HBE [4]) | Activity (HBE [5]) | Activity [6] | also measured |
| --- | --- | --- | --- | --- | --- |
| COc1cc(N2CCN(C)CC2)c(N)cc1Nc1nccc(-c2cn(C)c3ccccc23)n1 | 65 |  |  |  | inhibition at 5 µM [1]: 62%; viability at 10 µM [2]: < 70% |
| CCN(CC)c1cc(OC)c(Nc2nccc(-c3cn(C)c4ccccc34)n2)cc1N.Cl |  | Active | Active | Non-Toxic |  |
| COc1cc(N2CCOCC2)c(N)cc1Nc1nccc(-c2cn(C)c3ccccc23)n1.Cl |  | Active | Active | Non-Toxic |  |
| COc1cc(F)c(N)cc1Nc1nccc(-c2cn(C)c3ccccc23)n1 | 49 |  |  | Non-Toxic | inhibition at 5 µM [1]: 63%; inhibition [7]: Active |
| COc1cc(N(C)CCN(C)C)c([N+](=O)[O-])cc1Nc1nccc(-c2cn(C)c3ccccc23)n1 |  | Active | Active |  | viability at 10 µM [2]: < 70% |
| O=C(Nc1cncnc1Oc1cccc(C(F)(F)F)c1)c1ccc(F)cc1 |  |  |  |  | IC50 [8]: 2.98 µM; IC50 (Peritoneal macrophage): 20.8 µM |
| COc1cc(N(C)CCN(C)C)c(NC(=O)CCCN=[N+]=[N-])cc1Nc1nccc(-c2cn(C)c3ccccc23)n1 | 88 |  | Active | Non-Toxic |  |
| COc1cc(N(C)CCN(C)C)c(NC(=O)CN=[N+]=[N-])cc1Nc1nccc(-c2cn(C)c3ccccc23)n1 |  | Active | Active | Non-Toxic |  |
| COc1cc(N2CCCC2)c(N)cc1Nc1nccc(-c2cn(C)c3ccccc23)n1.Cl | 65 |  |  | Non-Toxic | inhibition at 5 µM [1]: 62%; inhibition [7]: Active |
| COc1ccc2c(c1)c(CC(=O)O)c(C)n2C(=O)c1ccc(Cl)cc1 [INDOMETHACIN] |  | Active | Active | Non-Toxic |  |
| COc1cc(N2CCCCC2)c(N)cc1Nc1nccc(-c2cn(C)c3ccccc23)n1.Cl |  | Active | Active | Non-Toxic |  |
| COc1cc(N2CCCCCC2)c(N)cc1Nc1nccc(-c2cn(C)c3ccccc23)n1.Cl |  | Active | Active | Non-Toxic |  |
| COc1cc(N(C)CCN(C)C)c(N)cc1Nc1nccc(-c2cn(C)c3ccccc23)n1.Cl | 72 |  |  | Non-Toxic | inhibition (Mus musculus [9]): Active; Activity (Mus musculus [10]): Active; Activity (Mus musculus [11]): Active; Activity (Mus musculus [12]): Active; Activity (Mus musculus [13]): Active; Activity (Mus musculus [14]): Active; inhibition at 5 µM [1]: 62%; Activity (Mus musculus [15]): Active; Activity (Mus musculus [16]): Active; Activity (Mus musculus [17]): Active; Activity (Mus musculus [18]): Active; inhibition (Mus musculus [19]): Active; Activity (Mus musculus [20]): Active; inhibition [7]: Active |
| CCCCN(CCCC)c1cc(OC)c(Nc2nccc(-c3cn(C)c4ccccc34)n2)cc1N.Cl |  | Active | Active | Non-Toxic |  |
